Screening data deposited in PubChem by several laboratories.
ABCG2 block = ABCG2 efflux pump inhibitors, primary screen, multiplex with ABCB1, IgMXP3 cells, flow cytometry | Broad substrate specificity ATP-binding cassette transporter ABCG2 (Homo sapiens), Q9UNQ0 | JC-1 efflux | inhibition, % at 6.6 µM | 190,000 compounds, 0.1% hits | AID 1325, 2008;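 active = inhibition above 80%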;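 note: 0% = DMSO and 100% = nicardipine control wells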
Target sequence (Q9UNQ0 whole entry, looked up): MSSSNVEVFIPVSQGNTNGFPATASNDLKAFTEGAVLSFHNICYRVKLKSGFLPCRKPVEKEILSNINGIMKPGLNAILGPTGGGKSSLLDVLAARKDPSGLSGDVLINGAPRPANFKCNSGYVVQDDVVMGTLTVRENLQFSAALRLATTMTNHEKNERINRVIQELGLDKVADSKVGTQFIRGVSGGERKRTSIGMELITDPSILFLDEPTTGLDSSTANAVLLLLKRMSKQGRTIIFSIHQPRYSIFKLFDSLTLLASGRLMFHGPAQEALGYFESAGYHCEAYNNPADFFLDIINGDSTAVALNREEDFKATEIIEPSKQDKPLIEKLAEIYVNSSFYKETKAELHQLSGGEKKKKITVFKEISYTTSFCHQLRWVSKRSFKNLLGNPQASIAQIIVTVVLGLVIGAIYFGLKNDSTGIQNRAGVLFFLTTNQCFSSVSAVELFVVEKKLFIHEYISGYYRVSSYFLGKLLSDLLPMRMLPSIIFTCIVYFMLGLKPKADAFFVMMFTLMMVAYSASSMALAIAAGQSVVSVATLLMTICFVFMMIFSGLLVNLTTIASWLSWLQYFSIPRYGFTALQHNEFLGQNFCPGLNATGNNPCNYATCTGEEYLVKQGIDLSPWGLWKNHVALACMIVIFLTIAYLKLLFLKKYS
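Test system: ABCG2 IgMXP3 and barcoded ABCB1 CCRF-Adr cell mix; Schedule: cells with compound and JC-1, 10 min at 25 °C, rotating, no wash; Technique: flow cytometry of retained JC-1 fluorescence; Measure: % inhibition of efflux relative to nicardipine and DMSO; Controls: nicardipine high and DMSO low controls.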
Arbovirus inh = antivirals against arbovirus infection, primary screen, cell-based, full library, 10K replicate subset | 200,000 compounds, 0.37% hits | inhibition, % at 10 µM | AID 1251, 2008 | arbovirus infection cell-based antiviral screen; in the data active = inhibition above about 30%
RAM network inh = inhibitors of the yeast RAM network, primary screen, dse1pr::URA3 reporter, 5-FOA selection. S. cerevisiae dse1pr::URA3 reporter, 5-FOA growth OD615, 2 d; analog-sensitive cbk1-as2 kinase mutant strain. inhibition, % at 50 µM. 190,000 compounds, 1.8% hits;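 active = inhibition above a set limit, 3 SD over mean compound inhibition, cut at about 8.4% in these data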;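 note: 0% = DMSO-only wells with no growth and 100% = 10 µM 1-NA-PP1 full growth; inhibition rescues growth on 5-FOA so higher OD means more RAM inhibition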
ABCB1 block = ABCB1 efflux pump inhibitors, primary screen, cell-based, multiplex, flow cytometry, ABCG2 counter-screen | ATP-dependent translocase ABCB1 (Homo sapiens), P08183 | CCRF-Adr cells, JC-1 efflux | inhibition, % at 6.6 µM | 190,000 compounds, 0.067% hits | AID 1326, 2008; in the data active = inhibition above about 40%;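 note: 0% = vehicle and 100% = reference inhibitor; higher value means more JC-1 retained so stronger ABCB1 efflux block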
Active calls of the source: *; + = active, no number. An excerpt weighted towards active compounds, which were near 2.3% of everything screened.

SMILES	ABCG2 block	Arbovirus inh	RAM network inh	ABCB1 block
COc1ccc(/C=C/C(=O)c2ccc3c4c(cccc24)CC3)cc1OC	0.1	8.6	7.8	-0.1
CCOC(=O)CC1=NS(=O)(=O)c2ccccc2N1	0.0	77.3*	0.8	0.1
CSc1nc(C)c(CCO)c(=O)[nH]1	2.1	30.6*	0.6	0.6
CCCc1cc(=O)[nH]c(SCC(=O)N2CCCc3ccccc32)n1	7.8	6.7	1.6	1.3
O=C(N[C@@H](Cc1ccccc1)C(=O)OCc1ccccc1)c1nc[nH]c1C(=O)NCc1ccccc1	6.4	1.3	9.2*	1.2
COCCCn1c(=O)/c(=C\c2ccccc2OC(F)F)s/c1=C(/C#N)C(=O)N1CCOCC1	8.0	-1.4	9.1*	1.5
COc1ccc(NC(=O)COC(=O)C23CC4CC(CC(Cl)(C4)C2)C3)c(OC)c1	5.0	11.3	4.7	1.3
COc1ccc(CNC(=O)c2ccccc2C(=O)O)cc1	0.6	0.6	1.1	0.1
CCOC(=O)c1sc(NC(=S)NC(=O)c2ccccc2)c(C(=O)OCC)c1C	-4.5	-9.7	4.9	-0.7
CCc1ccc(C2NC(=S)NC3=C2C(=O)CCC3)cc1 (stereo not drawn)	3.0	1.1	1.5	0.3
CCN(CC)c1ccc2cc(-c3nc(-c4ccc(OC)cc4)cs3)c(=O)oc2c1	+	-2.1	4.2	+
Cc1ccc([N+](=O)[O-])cc1NC(=O)c1ccoc1C	11.0	2.0	1.0	0.9
O=C(NCCc1nc2ccccc2[nH]1)/C(=C/c1ccc2c(c1)OCO2)NC(=O)c1ccccc1	-1.6	-4.4	1.9	-0.2
O=[N+]([O-])c1cccc(-c2nc(-c3ccccc3)c(-c3cccs3)[nH]2)c1	0.7	-0.2	8.5*	-0.1
Cc1ccc(NC(=O)CSc2nc(C)c(C)c(C)n2)c([N+](=O)[O-])c1	4.7	4.4	8.5*	3.4
C#CCNC(=O)C1=C[C@H](c2csc3ccccc23)C[C@H](OCc2ccc(CO)cc2)O1	8.1	-3.8	8.5*	4.6
COC(=O)COc1cccc(NC(=O)c2cccc(C)c2)c1	12.7	-1.0	0.4	0.3
OCCC1CN(Cc2cnc(-c3ccccc3)s2)CCN1Cc1ccccc1 (stereo not drawn)	1.3	2.0	-0.8	2.2
O=C(Cc1cccs1)N1CCN(S(=O)(=O)c2ccc(F)cc2)CC1	0.5	6.5	3.2	0.8
CCN=c1scc(C)n1/N=C/c1cc(Br)c(O)c(Br)c1	-2.2	31.3*	-0.1	-1.3
COc1cccc(C2CC(c3ccc(Cl)cc3Cl)Nc3nc(N)nn32)c1 (stereo not drawn)	1.0	41.5*	-0.8	0.4
O=C(CSc1nnc(NC(=O)C2CC2)s1)Nc1ccc(F)cc1	1.3	10.7	3.1	0.1
CCSc1nnc(NC(=O)COc2cccc3ccccc23)s1	0.9	-0.1	9.7*	0.2
Cc1ccccc1Nc1nc(NCc2ccco2)c2ccccc2n1	16.8	-25.0	1.3	9.8
CCN=C1S/C(=C\c2ccc(O)c(OCC)c2)C(=O)N1CC	1.8	-8.2	2.5	-2.1
SMILES	ABCG2 block	Arbovirus inh	RAM network inh	ABCB1 block
O=C(NCc1ccccc1)C1=C[C@@H](c2ccccc2)C[C@@H](OCc2ccc(CO)cc2)O1	2.3	-14.6	7.6	0.6
O=C(O)/C=C/C(=O)Nc1ccccc1C(=O)OCC(=O)c1ccc2c(c1)OCCO2	0.4	4.6	0.9	0.0
CC(=O)n1cc([C@H]2C=C(C(=O)NCc3ccccc3)O[C@@H](OCCCCO)C2)c2ccccc21	13.1	7.0	8.8*	8.2
CC1=NN(c2ccccc2)C(=O)/C1=C/c1c(O)n(-c2ccc(F)cc2)[nH]c1=O	5.6	-18.1	1.3	-0.8
CC1=Nc2nc(N3CCCCC3)c(C#N)c3c4c(nc(c23)N1)N(c1ccc(C(C)C)cc1)C(=O)C4	-7.6	-1.2	9.3*	-1.2
CC(C)C(=O)N(c1ccc2oc(=O)sc2c1)S(=O)(=O)c1ccccc1	-5.7	-10.0	11.1*	0.2
O=c1oc(-c2ccccc2)nc2sc3c(c12)CCCC3	1.8	31.8*	3.8	0.2
Cc1ccc(C(=O)NNC(=O)CCCN2C(=O)/C(=C/c3ccccc3Cl)SC2=S)cc1	-8.3	-8.5	10.1*	-1.6
Fc1ccc2nc(Nc3nc4c(F)cccc4s3)sc2c1	3.6	34.2*	1.0	-0.2
Clc1cccc(CSc2nnc(-c3c[nH]c4ccccc34)o2)c1	-0.2	-8.0	10.1*	-0.3
CCc1cc(CNC(=O)CC2C(=O)NCCN2Cc2c(F)cccc2Cl)on1 (stereo not drawn)	12.6	4.3	1.3	1.7
Cc1cc(Nc2nc3ccccc3nc2Cl)n(-c2ccccc2C)n1	41.1	19.9	-0.8	1.5
COc1cccc(-c2ccc(-c3noc(-c4ccccc4F)n3)c(OC)n2)c1	14.0	-6.8	11.0*	1.4
Cc1cc(N2CCN(C(=O)c3ccco3)CC2)n2nc(-c3cccc(F)c3)cc2n1	4.6	-12.5	0.8	1.2
c1ccc(-c2cnn3c(-c4ccccc4)c(-c4ccccc4)nc3n2)cc1	171.9*	4.0	4.2	42.5*
CCCCn1c(CN2CCN(c3cccc(Cl)c3)CC2)nc2c1c(=O)[nH]c(=O)n2C	6.7	-14.9	2.2	1.1
COc1ccc(NC(=O)CSc2nnc(COc3ccccc3)n2Cc2ccco2)cc1OC	11.8	-0.1	9.9*	1.6
Cc1ccc(NC(=O)CSc2nc(N)c(-c3ccccc3)c(=O)[nH]2)cc1Cl	3.5	-4.4	2.1	0.5
COc1nccnc1NS(=O)(=O)c1ccc(NC(=S)NC(=O)/C=C/c2ccc(F)cc2)cc1	-2.2	2.4	11.2*	-0.4
O=C(Cc1ccccc1F)OCC(=O)N1CCc2ccccc21	1.7	-1.2	0.0	-0.1
Cc1ccc(CN(C(=O)c2cc3ccccc3oc2=O)C2CCS(=O)(=O)C2)cc1 (stereo not drawn)	2.8	0.7	0.3	0.9
COc1ccc(C(C#N)N2N=C(c3ccccc3)CC2c2ccccc2)cc1OC (stereo not drawn)	8.0	-2.3	4.1	5.3
Cc1ccc(/C=C(\CCC(=O)O)c2nc3ccccc3s2)cc1[N+](=O)[O-]	-1.0	23.1	10.0*	-0.5
CCSc1nnc(NC(=O)c2ccc(Br)s2)s1	0.6	31.0*	5.1	-0.1
O=C(OCc1cc([N+](=O)[O-])cc2c1OCOC2)c1ccccn1	4.2	9.4	0.5	0.3
CCOC(=O)N1CCN(S(=O)(=O)c2ccc(OCC)c3ccccc23)CC1	1.6	-8.9	7.3	0.8
CCc1cc(C(=O)OC)c(NC(=O)CCCC(=O)O)s1	0.2	8.9	1.4	0.1
CCc1ccc(N/C(SCc2ccccc2C)=C(/C#N)C(=O)NCc2ccco2)cc1	4.1	2.4	11.0*	0.8
CCC(=NCc1ccc(Cl)c(Cl)c1)c1nc(-c2ccco2)oc1O	4.9	-34.3	10.6*	1.5
COc1ccc(C(=O)CSc2nnc(-c3ccc(C)cc3)o2)cc1	20.6	-6.5	1.3	-0.1
